Assay results: ChEMBL document CHEMBL4038349, “Synthesis and Evaluation of Asymmetric Acyclic Nucleoside Bisphosphonates as Inhibitors of Plasmodium falciparum and Human Hypoxanthine-Guanine-(Xanthine) Phosphoribosyltransferase” (J Med Chem, 2017)
Calls of active or inactive are those of the source. No cut-off for these calls is given here.

Columns and labels:
[1] = molecular target: T1, Hypoxanthine-guanine phosphoribosyltransferase (Homo sapiens, UniProt P00492); experiment: Inhibition of human HGPRT using PRib-PP as the substrate by spectrophotometric method
T1 sequence (P00492 whole entry): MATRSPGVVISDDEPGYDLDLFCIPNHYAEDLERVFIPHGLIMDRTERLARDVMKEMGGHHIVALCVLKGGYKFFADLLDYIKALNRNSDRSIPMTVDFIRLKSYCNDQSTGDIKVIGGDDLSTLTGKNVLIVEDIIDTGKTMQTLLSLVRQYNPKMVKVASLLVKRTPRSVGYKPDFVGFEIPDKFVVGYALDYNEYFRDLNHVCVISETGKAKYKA
Procedure, shortened: (§1)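 Enzyme assays in 0.1 M Tris-HCl, 10 mM MgCl2, pH 7.4. Guanine fixed at 49 µM as non-variable substrate; PRib-PP varied 20-1400 µM at fixed inhibitor concentration; Hanes' plots. Ki from Km(app) = Km[1+[I]/Ki], assuming competitive inhibition; for Ki <2 µM, Km(app) measured at three inhibitor concentrations.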

[2] = Inhibition of Plasmodium falciparum HGPRT using PRib-PP as the substrate by spectrophotometric method; procedure, shortened: as §1
[3] = tested on: Plasmodium falciparum; experiment: Antimalarial activity against chloroquine and pyrimethamine-resistant Plasmodium falciparum W2 infected in type O+ human RBC assessed as reduction in [3H]hypoxanthine incorporation preincubated for 48 hrs followed by [3H]hypoxanthine addition measured after 96 hrs; format: functional
Procedure, shortened: (§2)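 Ring-stage synchronized cultures (>90% early trophozoite, D-sorbitol) at 0.5% parasitemia, 2% hematocrit in hypoxanthine-free RPMI-1640-LPLF with 10% human plasma, 37°C under 5% O2/5% CO2/90% N2. Ten 2-fold serial dilutions of prodrug for 96 h. [3H]-hypoxanthine (0.2 μCi/well) added at ~48 h. IC50 from non-linear regression of incorporation versus log concentration. Mean (±SD) of at least two independent experiments.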

[4] = Cytotoxicity against human A549 cells after 4 days by Coulter counting method; format: cell-based
Procedure, shortened: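 Human lung carcinoma A549 cells seeded at 7500 cells/well, compounds added next day in serial dilutions; 4 days at 37°C, then cells trypsinized and counted. CC50 = concentration giving 50% inhibition of proliferation versus no-compound control, derived by extrapolation assuming semi-log dose-response.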

[5] = tested on: Plasmodium falciparum; experiment: Antimalarial activity against Plasmodium falciparum D6 infected in type O+ human RBC assessed as reduction in [3H]hypoxanthine incorporation preincubated for 48 hrs followed by [3H]hypoxanthine addition measured after 96 hrs; format: functional; procedure, shortened: as §2
[6] = Selectivity index, ratio of CC50 for human A549 cells to IC50 for Plasmodium falciparum D6; format: toxicity; conditions: read-out: Ratio CC50/IC50
Procedure, shortened: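 Ratio CC50/IC50. CC50: A549 cells, 4-day proliferation, Coulter counting. IC50: Pf D6 ring-stage cultures, 0.5% parasitemia, 2% hematocrit, hypoxanthine-free medium, ten 2-fold dilutions of phosphoramidate prodrugs for 96 h; [3H]-hypoxanthine added at ~48 h; IC50 by non-linear regression; at least two independent experiments, mean ±SD.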

[7] = tested on: Plasmodium falciparum; experiment: Inhibition of Plasmodium falciparum HGPRT using PRib-PP as the substrate at 33 uM by spectrophotometric method
[8] = tested on: Plasmodium falciparum; experiment: Inhibition of Plasmodium falciparum HGPRT using PRib-PP as the substrate at 50 uM by spectrophotometric method

Ki [1] [µM]	SMILES	Ki [2] [µM]	CC50 at 96 h [4] [µM]	other results
4.6	O=c1[nH]cnc2c1ccn2CC(COCCP(=O)(O)O)COCP(=O)(O)O (stereo not given)	6	–	–
1.8	O=c1[nH]cnc2c1ncn2CC(COCCP(=O)(O)O)COCP(=O)(O)O (stereo not given)	3	–	–
–	Nc1nc2c(ncn2CC(COCCP(=O)(O)O)OCCP(=O)(O)O)c(=O)[nH]1 (stereo not given)	0.5	–	–
–	CCOC(=O)[C@H](Cc1ccccc1)NP(=O)(CCOCC(COCP(=O)(N[C@@H](Cc1ccccc1)C(=O)OCC)N[C@@H](Cc1ccccc1)C(=O)OCC)Cn1c(Br)nc2c(=O)[nH]c(N)nc21)N[C@@H](Cc1ccccc1)C(=O)OCC (stereo not given in full)	–	151	IC50 [3]: 8.3 µM; IC50 [5]: 5.6 µM; selectivity ratio [6]: 27
–	CCOC(=O)[C@H](Cc1ccccc1)NP(=O)(CCOCC(COCP(=O)(N[C@@H](Cc1ccccc1)C(=O)OCC)N[C@@H](Cc1ccccc1)C(=O)OCC)Cn1ccc2c(=O)[nH]c(N)nc21)N[C@@H](Cc1ccccc1)C(=O)OCC (stereo not given in full)	–	106	IC50 [3]: 6.5 µM; IC50 [5]: 1.8 µM; selectivity ratio [6]: 59
–	CCOC(=O)[C@H](Cc1ccccc1)NP(=O)(CCOCC(COCP(=O)(N[C@@H](Cc1ccccc1)C(=O)OCC)N[C@@H](Cc1ccccc1)C(=O)OCC)Cn1cnc2c(=O)[nH]cnc21)N[C@@H](Cc1ccccc1)C(=O)OCC (stereo not given in full)	–	82	IC50 [3]: 3.2 µM; IC50 [5]: 1.4 µM; selectivity ratio [6]: 59
0.7	O=c1[nH]cnc2c1ncn2CC(COCCP(=O)(O)O)OCCP(=O)(O)O (stereo not given)	–	–	inhibition [7]: inactive
2.5	O=c1[nH]cnc2c1nc(Br)n2CC(COCCP(=O)(O)O)COCP(=O)(O)O (stereo not given)	–	–	inhibition [8]: inactive
–	CCOC(=O)[C@H](Cc1ccccc1)NP(=O)(CCOCC(COCP(=O)(N[C@@H](Cc1ccccc1)C(=O)OCC)N[C@@H](Cc1ccccc1)C(=O)OCC)Cn1c(Br)nc2c(=O)[nH]cnc21)N[C@@H](Cc1ccccc1)C(=O)OCC (stereo not given in full)	–	36	–
0.1	Nc1nc2c(nc(Br)n2CC(COCCP(=O)(O)O)COCP(=O)(O)O)c(=O)[nH]1 (stereo not given)	2	–	–
0.4	Nc1nc2c(nc(Br)n2CC(COCCP(=O)(O)O)OCCP(=O)(O)O)c(=O)[nH]1 (stereo not given)	0.9	–	–
–	O=c1[nH]cnc2c1ncn2CC(COCP(=O)(O)O)COCP(=O)(O)O	5	–	–
–	CCOC(=O)[C@H](Cc1ccccc1)NP(=O)(CCOCC(Cn1c(Br)nc2c(=O)[nH]c(N)nc21)OCCP(=O)(N[C@@H](Cc1ccccc1)C(=O)OCC)N[C@@H](Cc1ccccc1)C(=O)OCC)N[C@@H](Cc1ccccc1)C(=O)OCC (stereo not given in full)	–	188	–
–	CCOC(=O)[C@H](Cc1ccccc1)NP(=O)(CCOCC(COCP(=O)(N[C@@H](Cc1ccccc1)C(=O)OCC)N[C@@H](Cc1ccccc1)C(=O)OCC)Cn1ccc2c(=O)[nH]cnc21)N[C@@H](Cc1ccccc1)C(=O)OCC (stereo not given in full)	–	20	–
–	CCOC(=O)[C@H](Cc1ccccc1)NP(=O)(CCOCC(COCP(=O)(N[C@@H](Cc1ccccc1)C(=O)OCC)N[C@@H](Cc1ccccc1)C(=O)OCC)Cn1cnc2c(=O)[nH]c(N)nc21)N[C@@H](Cc1ccccc1)C(=O)OCC (stereo not given in full)	–	212	IC50 [3]: 7.4 µM; IC50 [5]: 5.7 µM; selectivity ratio [6]: 37
–	CCOC(=O)[C@H](Cc1ccccc1)NP(=O)(CCOCC(Cn1cnc2c(=O)[nH]cnc21)OCCP(=O)(N[C@@H](Cc1ccccc1)C(=O)OCC)N[C@@H](Cc1ccccc1)C(=O)OCC)N[C@@H](Cc1ccccc1)C(=O)OCC (stereo not given in full)	–	–	IC50 [3]: 1.9 µM; IC50 [5]: 3.6 µM; selectivity ratio [6]: 25

SMILES	Ki [1] [µM]	Ki [2] [µM]	CC50 at 96 h [4] [µM]	other results
Nc1nc2c(ncn2CC(COCCP(=O)(O)O)COCP(=O)(O)O)c(=O)[nH]1 (stereo not given)	0.006	0.07	–	–
Nc1nc2c(ccn2CC(COCCP(=O)(O)O)COCP(=O)(O)O)c(=O)[nH]1 (stereo not given)	0.1	4	–	–
